Residues, ends and D or L forms follow the SMILES beside them.
Experiments:
Mu-type opioid receptor = Mu-type opioid receptor (Rattus norvegicus, UniProt P33535); experiment: Binding affinity for mu opioid receptors by displacement of [3H]-DAMGO from rat brain membrane binding site
[1] = biological target: Delta-type opioid receptor (Rattus norvegicus, UniProt P33533); experiment: Binding affinity for delta opioid receptors was determined by displacement of [3H]DSLET from rat brain membrane binding site
Chain of Delta-type opioid receptor (P33533 whole entry): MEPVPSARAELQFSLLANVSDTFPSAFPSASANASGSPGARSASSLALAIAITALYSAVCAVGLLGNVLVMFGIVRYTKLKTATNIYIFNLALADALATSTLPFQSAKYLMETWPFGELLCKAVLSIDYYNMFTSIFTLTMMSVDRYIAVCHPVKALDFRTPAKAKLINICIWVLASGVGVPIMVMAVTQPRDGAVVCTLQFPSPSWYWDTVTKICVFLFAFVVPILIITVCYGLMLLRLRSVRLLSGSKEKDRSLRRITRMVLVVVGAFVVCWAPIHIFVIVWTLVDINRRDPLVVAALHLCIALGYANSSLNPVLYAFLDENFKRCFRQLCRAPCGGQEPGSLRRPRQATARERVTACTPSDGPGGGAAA
In short: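 Rat brain membranes incubated 2 h at 0 °C with 0.78 nM [3H]DSLET. IC50 read from dose-displacement curves. […] Mean of three to six determinations ± SEM.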

Mus musculus = organism: Mus musculus; experiment: In vitro inhibition of electrically evoked contractions of the mouse vas deferens (MVD); type: functional
In short: (§1)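 Electrically evoked contractions of isolated tissue preparations. Each preparation had its own log dose-response curve with [Leu5]enkephalin as standard. Test IC50 values were normalized to that standard. Mean of three to six determinations ± SEM. Partial agonists are reported as % maximal inhibition of contraction at high concentrations.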

Cavia porcellus = organism: Cavia porcellus; experiment: In vitro inhibition of electrically evoked contractions of the guinea pig ileum (GPI); type: functional; in short: as §1

Chain of Mu-type opioid receptor (P33535 whole entry): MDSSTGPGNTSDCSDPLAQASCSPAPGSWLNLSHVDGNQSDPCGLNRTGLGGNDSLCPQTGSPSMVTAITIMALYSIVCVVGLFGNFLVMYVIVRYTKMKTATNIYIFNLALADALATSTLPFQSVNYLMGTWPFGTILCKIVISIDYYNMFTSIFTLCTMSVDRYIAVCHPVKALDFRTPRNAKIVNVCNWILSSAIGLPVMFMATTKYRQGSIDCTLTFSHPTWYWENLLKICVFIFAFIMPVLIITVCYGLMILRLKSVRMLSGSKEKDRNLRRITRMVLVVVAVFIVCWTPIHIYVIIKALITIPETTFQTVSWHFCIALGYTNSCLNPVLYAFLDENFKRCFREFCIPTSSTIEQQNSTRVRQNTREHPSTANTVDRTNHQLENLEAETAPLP

SMILES	Ki (Mu-type opioid receptor)	Ki [1]	IC50 (Mus musculus)	IC50 (Cavia porcellus)
N[C@@H](Cc1ccc(O)cc1)C(=O)N[C@@H]1CCCNC(=O)CNC(=O)[C@H]2CCCN2C(=O)[C@H](Cc2c[nH]c3ccccc23)NC1=O	0.00209 µM	0.0103 µM	0.0161 µM	0.0275 µM
N[C@@H](Cc1ccc(O)cc1)C(=O)N[C@@H]1CCCNC(=O)CNC(=O)[C@H]2CCCN2C(=O)[C@H](Cc2ccccc2)NC1=O	0.000881 µM	0.0132 µM	0.00498 µM	0.00214 µM
N[C@@H](Cc1ccc(O)cc1)C(=O)N[C@@H]1CCCNC(=O)CNC(=O)[C@H]2CCCN2C(=O)[C@H](Cc2ccc3ccccc3c2)NC1=O				0.384 µM
N[C@@H](Cc1ccc(O)cc1)C(=O)N[C@@H]1CCNC(=O)CNC(=O)[C@H]2CCCN2C(=O)[C@H](Cc2ccc3ccccc3c2)NC1=O	0.00641 µM	0.0708 µM	1 µM	0.353 µM
N[C@@H](Cc1ccc(O)cc1)C(=O)N[C@@H]1CCCNC(=O)CNC(=O)[C@H]2CCCN2C(=O)[C@H](Cc2cccc3ccccc23)NC1=O	0.00342 µM	0.0236 µM	0.0299 µM	0.0149 µM
N[C@@H](Cc1ccc(O)cc1)C(=O)N[C@@H]1CCCNC(=O)[C@H]2CCCN2C(=O)[C@H](Cc2ccc3ccccc3c2)NC1=O	0.00274 µM	0.0283 µM	0.0322 µM	0.0118 µM
NC(=O)[C@H](Cc1ccccc1)NC(=O)[C@H](Cc1ccccc1)NC(=O)[C@@H]1Cc2ccccc2CN1C(=O)[C@@H](N)Cc1ccc(O)cc1 (HELM PEPTIDE1{Y.[Tic].F.F.[am]}$$$$V2.0)				1.7 µM
N[C@@H](Cc1ccc(O)cc1)C(=O)NC1CCCNC(=O)CNC(=O)[C@@H]2CCCN2C(=O)[C@H](Cc2ccccc2)NC1=O (single isomer, unassigned)	0.00399 µM	1.28 µM	0.0699 µM	0.0134 µM
N[C@@H](Cc1ccc(O)cc1)C(=O)NC1CCCNC(=O)CNC(=O)[C@@H]2CCCN2C(=O)[C@H](Cc2ccc3ccccc3c2)NC1=O (single isomer, unassigned)	0.0813 µM	2.14 µM	10 µM	1.22 µM
